# Results published in ChEMBL document CHEMBL5303300, “EUbOPEN Chemogenomics Library - Multiplex” (2023).
# Several values for one entry are separate records, joined by “and”; a condition that tells them apart may be missing. Equal entries are not always repeated.
# Legend:
# Assay type in all cases: toxicity, cell-based
# Fibroblast = experiment: Multiplex assay against human fibroblast; details: number of replicates 2
# In short: (§1)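 Live cells carried four stains from seeding: Hoechst33342, BioTracker Green Microtubule Cytoskeleton Dye, MitoTracker Red and Annexin V Alexa Fluor 680. They were imaged on a CQ1 microscope at 37°C and 5% CO2 after compound addition. Using CellPathfinder machine-learning gating, cells were split into Hoechst high-intensity objects or normal cells, normal cells into healthy, pyknosed or fragmented nuclei, and pyknosed cells into mitotic or apoptotic; tubulin, mitochondrial-mass and membrane-permeability phenotypes are per cents of healthy-nucleus cells.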
# U2OS = experiment: Multiplex assay against U2OS; details: human, number of replicates 2; in short: as §1
# HEK-293T = experiment: Multiplex assay against HEK293T; details: human, number of replicates 2; in short: as §1
# [1] = 12 h, 1 µM, compound concentration 1 uM
# [2] = 12 h, 10 µM, compound concentration 10 uM
# [3] = 24 h, 1 µM, compound concentration 1 uM
# [4] = 24 h, 10 µM, compound concentration 10 uM
# [5] = 48 h, 1 µM, compound concentration 1 uM
# [6] = 48 h, 10 µM, compound concentration 10 uM
structure (smiles),measurement,setting,value
COc1cc(Br)c(S(=O)(=O)Nc2ccc(C(F)(F)F)c(O[C@@H]3CCN(C)C3)c2)cc1OC,Population Apoptotic (%),Fibroblast; [1],54% and 48%
same,Population Fragmented Nuclei (%),Fibroblast; [1],13% and 15%
same,Population Healthy Nuclei (%),Fibroblast; [1],71% and 63%
same,Population Hoechst High Intensity Objects (%),Fibroblast; [1],0%
same,Population Membrane Permeable-Phenotype (%),Fibroblast; [1],3% and 4%
same,Population Mitochondria Different-Phenotype (%),Fibroblast; [1],0%
same,Population Mitotic Cells (%),Fibroblast; [1],45% and 51%
same,Population Normal (%),Fibroblast; [1],100% and 99%
same,Population Pyknosed Nuclei (%),Fibroblast; [1],14% and 21%
same,Population Tubulin-Different-Phenotype (%),Fibroblast; [1],8% and 14%
same,Total Cell Count,Fibroblast; [1],161 and 215
same,Population Apoptotic (%),Fibroblast; [2],42% and 34%
same,Population Fragmented Nuclei (%),Fibroblast; [2],12% and 15%
same,Population Healthy Nuclei (%),Fibroblast; [2],61% and 63%
same,Population Hoechst High Intensity Objects (%),Fibroblast; [2],0%
same,Population Membrane Permeable-Phenotype (%),Fibroblast; [2],8% and 7%
same,Population Mitochondria Different-Phenotype (%),Fibroblast; [2],1% and 0%
same,Population Mitotic Cells (%),Fibroblast; [2],57% and 65%
same,Population Normal (%),Fibroblast; [2],100%
same,Population Pyknosed Nuclei (%),Fibroblast; [2],25% and 21%
same,Population Tubulin-Different-Phenotype (%),Fibroblast; [2],36% and 23%
same,Total Cell Count,Fibroblast; [2],164 and 244
same,Population Apoptotic (%),Fibroblast; [3],50% and 65%
same,Population Fragmented Nuclei (%),Fibroblast; [3],12% and 16%
same,Population Healthy Nuclei (%),Fibroblast; [3],67% and 62%
same,Population Hoechst High Intensity Objects (%),Fibroblast; [3],0%
same,Population Membrane Permeable-Phenotype (%),Fibroblast; [3],6% and 7%
same,Population Mitochondria Different-Phenotype (%),Fibroblast; [3],0% and 3%
same,Population Mitotic Cells (%),Fibroblast; [3],50% and 34%
same,Population Normal (%),Fibroblast; [3],99% and 100%
same,Population Pyknosed Nuclei (%),Fibroblast; [3],19% and 20%
same,Population Tubulin-Different-Phenotype (%),Fibroblast; [3],13% and 16%
same,Total Cell Count,Fibroblast; [3],157 and 207
same,Population Apoptotic (%),Fibroblast; [4],53% and 68%
same,Population Fragmented Nuclei (%),Fibroblast; [4],17% and 15%
same,Population Healthy Nuclei (%),Fibroblast; [4],63% and 69%
same,Population Hoechst High Intensity Objects (%),Fibroblast; [4],0%
same,Population Membrane Permeable-Phenotype (%),Fibroblast; [4],10% and 6%
same,Population Mitochondria Different-Phenotype (%),Fibroblast; [4],4% and 3%
same,Population Mitotic Cells (%),Fibroblast; [4],46% and 31%
same,Population Normal (%),Fibroblast; [4],100%
same,Population Pyknosed Nuclei (%),Fibroblast; [4],19% and 15%
same,Population Tubulin-Different-Phenotype (%),Fibroblast; [4],36% and 23%
same,Total Cell Count,Fibroblast; [4],163 and 231
same,Population Apoptotic (%),Fibroblast; [5],66% and 76%
same,Population Fragmented Nuclei (%),Fibroblast; [5],11% and 18%
same,Population Healthy Nuclei (%),Fibroblast; [5],72% and 69%
same,Population Hoechst High Intensity Objects (%),Fibroblast; [5],0%
same,Population Membrane Permeable-Phenotype (%),Fibroblast; [5],5% and 4%
same,Population Mitochondria Different-Phenotype (%),Fibroblast; [5],1%
same,Population Mitotic Cells (%),Fibroblast; [5],33% and 24%
same,Population Normal (%),Fibroblast; [5],100%
same,Population Pyknosed Nuclei (%),Fibroblast; [5],15% and 12%
same,Population Tubulin-Different-Phenotype (%),Fibroblast; [5],10% and 7%
same,Total Cell Count,Fibroblast; [5],154 and 204
same,Population Apoptotic (%),Fibroblast; [6],64% and 55%
same,Population Fragmented Nuclei (%),Fibroblast; [6],19% and 16%
same,Population Healthy Nuclei (%),Fibroblast; [6],71%
same,Population Hoechst High Intensity Objects (%),Fibroblast; [6],0%
same,Population Membrane Permeable-Phenotype (%),Fibroblast; [6],9% and 4%
same,Population Mitochondria Different-Phenotype (%),Fibroblast; [6],0% and 1%
same,Population Mitotic Cells (%),Fibroblast; [6],35% and 44%
same,Population Normal (%),Fibroblast; [6],100%
same,Population Pyknosed Nuclei (%),Fibroblast; [6],8% and 12%
same,Population Tubulin-Different-Phenotype (%),Fibroblast; [6],17% and 9%
same,Total Cell Count,Fibroblast; [6],156 and 218
same,Population Fragmented Nuclei (%),U2OS; [1],10% and 4%
same,Population Healthy Nuclei (%),U2OS; [1],80% and 88%
same,Population Hoechst High Intensity Objects (%),U2OS; [1],0%
same,Population Membrane Permeable-Phenotype (%),U2OS; [1],4% and 0%
same,Population Mitochondria Different-Phenotype (%),U2OS; [1],0%
same,Population Mitotic Cells (%),U2OS; [1],100% and 46%
same,Population Normal (%),U2OS; [1],100%
same,Population Pyknosed Nuclei (%),U2OS; [1],10% and 7%
same,Population Tubulin-Different-Phenotype (%),U2OS; [1],66% and 89%
same,Population Apoptotic (%),U2OS; [2],60% and 78%
same,Population Healthy Nuclei (%),U2OS; [2],67% and 85%
same,Population Hoechst High Intensity Objects (%),U2OS; [2],0%
same,Population Membrane Permeable-Phenotype (%),U2OS; [2],4% and 0%
same,Population Mitochondria Different-Phenotype (%),U2OS; [2],4% and 0%
same,Population Mitotic Cells (%),U2OS; [2],40% and 21%
same,Population Normal (%),U2OS; [2],100%
same,Population Pyknosed Nuclei (%),U2OS; [2],16% and 10%
same,Population Tubulin-Different-Phenotype (%),U2OS; [2],66% and 59%
same,Population Apoptotic (%),U2OS; [3],66% and 47%
same,Population Fragmented Nuclei (%),U2OS; [3],7% and 3%
same,Population Healthy Nuclei (%),U2OS; [3],85% and 88%
same,Population Hoechst High Intensity Objects (%),U2OS; [3],0%
same,Population Membrane Permeable-Phenotype (%),U2OS; [3],0% and 3%
same,Population Mitochondria Different-Phenotype (%),U2OS; [3],0%
same,Population Mitotic Cells (%),U2OS; [3],33% and 52%
same,Population Normal (%),U2OS; [3],100%
same,Population Pyknosed Nuclei (%),U2OS; [3],7%
same,Population Tubulin-Different-Phenotype (%),U2OS; [3],77% and 87%
same,Population Fragmented Nuclei (%),U2OS; [4],8% and 2%
same,Population Healthy Nuclei (%),U2OS; [4],75% and 85%
same,Population Hoechst High Intensity Objects (%),U2OS; [4],0%
same,Population Membrane Permeable-Phenotype (%),U2OS; [4],0% and 2%
same,Population Mitochondria Different-Phenotype (%),U2OS; [4],3% and 2%
same,Population Mitotic Cells (%),U2OS; [4],83% and 48%
same,Population Normal (%),U2OS; [4],100%
same,Population Pyknosed Nuclei (%),U2OS; [4],16% and 11%
same,Population Tubulin-Different-Phenotype (%),U2OS; [4],70% and 74%
same,Population Apoptotic (%),U2OS; [5],30% and 51%
same,Population Healthy Nuclei (%),U2OS; [5],69% and 89%
same,Population Hoechst High Intensity Objects (%),U2OS; [5],0%
same,Population Membrane Permeable-Phenotype (%),U2OS; [5],0% and 1%
same,Population Mitochondria Different-Phenotype (%),U2OS; [5],0%
same,Population Mitotic Cells (%),U2OS; [5],69% and 48%
same,Population Normal (%),U2OS; [5],100% and 99%
same,Population Pyknosed Nuclei (%),U2OS; [5],14% and 7%
same,Population Tubulin-Different-Phenotype (%),U2OS; [5],79% and 91%
same,Population Apoptotic (%),U2OS; [6],57% and 61%
same,Population Fragmented Nuclei (%),U2OS; [6],9% and 1%
same,Population Healthy Nuclei (%),U2OS; [6],79% and 91%
same,Population Hoechst High Intensity Objects (%),U2OS; [6],0%
same,Population Membrane Permeable-Phenotype (%),U2OS; [6],9% and 1%
same,Population Mitochondria Different-Phenotype (%),U2OS; [6],5% and 0%
same,Population Mitotic Cells (%),U2OS; [6],42% and 38%
same,Population Normal (%),U2OS; [6],100%
same,Population Pyknosed Nuclei (%),U2OS; [6],10% and 6%
same,Population Tubulin-Different-Phenotype (%),U2OS; [6],92% and 81%
same,Population Apoptotic (%),HEK-293T; [1],35% and 41%
same,Population Fragmented Nuclei (%),HEK-293T; [1],4% and 3%
same,Population Healthy Nuclei (%),HEK-293T; [1],83% and 84%
same,Population Hoechst High Intensity Objects (%),HEK-293T; [1],8% and 6%
same,Population Membrane Permeable-Phenotype (%),HEK-293T; [1],3% and 4%
same,Population Mitochondria Different-Phenotype (%),HEK-293T; [1],14% and 12%
same,Population Mitotic Cells (%),HEK-293T; [1],64% and 58%
same,Population Normal (%),HEK-293T; [1],91% and 93%
same,Population Pyknosed Nuclei (%),HEK-293T; [1],11% and 12%
same,Population Tubulin-Different-Phenotype (%),HEK-293T; [1],48% and 41%
same,Total Cell Count,HEK-293T; [1],739 and 648
same,Population Apoptotic (%),HEK-293T; [2],60% and 67%
same,Population Fragmented Nuclei (%),HEK-293T; [2],5% and 3%
same,Population Healthy Nuclei (%),HEK-293T; [2],78%
same,Population Hoechst High Intensity Objects (%),HEK-293T; [2],11% and 8%
same,Population Membrane Permeable-Phenotype (%),HEK-293T; [2],3% and 5%
same,Population Mitochondria Different-Phenotype (%),HEK-293T; [2],31% and 22%
same,Population Mitotic Cells (%),HEK-293T; [2],39% and 32%
same,Population Normal (%),HEK-293T; [2],88% and 91%
same,Population Pyknosed Nuclei (%),HEK-293T; [2],16% and 17%
same,Population Tubulin-Different-Phenotype (%),HEK-293T; [2],76% and 59%
same,Total Cell Count,HEK-293T; [2],481 and 500
same,Population Apoptotic (%),HEK-293T; [3],38% and 42%
same,Population Fragmented Nuclei (%),HEK-293T; [3],4% and 5%
same,Population Healthy Nuclei (%),HEK-293T; [3],86%
same,Population Hoechst High Intensity Objects (%),HEK-293T; [3],7% and 8%
same,Population Membrane Permeable-Phenotype (%),HEK-293T; [3],2% and 3%
same,Population Mitochondria Different-Phenotype (%),HEK-293T; [3],2% and 3%
same,Population Mitotic Cells (%),HEK-293T; [3],61% and 57%
same,Population Normal (%),HEK-293T; [3],92% and 91%
same,Population Pyknosed Nuclei (%),HEK-293T; [3],8%
same,Population Tubulin-Different-Phenotype (%),HEK-293T; [3],26% and 23%
same,Total Cell Count,HEK-293T; [3],1282 and 991
same,Population Apoptotic (%),HEK-293T; [4],59% and 43%
same,Population Fragmented Nuclei (%),HEK-293T; [4],9% and 6%
same,Population Healthy Nuclei (%),HEK-293T; [4],78% and 83%
same,Population Hoechst High Intensity Objects (%),HEK-293T; [4],9% and 8%
same,Population Membrane Permeable-Phenotype (%),HEK-293T; [4],1% and 4%
same,Population Mitochondria Different-Phenotype (%),HEK-293T; [4],10% and 6%
same,Population Mitotic Cells (%),HEK-293T; [4],40% and 56%
same,Population Normal (%),HEK-293T; [4],90% and 91%
same,Population Pyknosed Nuclei (%),HEK-293T; [4],12% and 9%
same,Population Tubulin-Different-Phenotype (%),HEK-293T; [4],51% and 30%
same,Total Cell Count,HEK-293T; [4],764 and 718
same,Population Apoptotic (%),HEK-293T; [5],14% and 8%
same,Population Fragmented Nuclei (%),HEK-293T; [5],15% and 9%
same,Population Healthy Nuclei (%),HEK-293T; [5],82% and 87%
same,Population Hoechst High Intensity Objects (%),HEK-293T; [5],9%
same,Population Membrane Permeable-Phenotype (%),HEK-293T; [5],4% and 3%
same,Population Mitochondria Different-Phenotype (%),HEK-293T; [5],0%
same,Population Mitotic Cells (%),HEK-293T; [5],85% and 91%
same,Population Normal (%),HEK-293T; [5],90%
same,Population Pyknosed Nuclei (%),HEK-293T; [5],2%
same,Population Tubulin-Different-Phenotype (%),HEK-293T; [5],13% and 11%
same,Total Cell Count,HEK-293T; [5],3360 and 2392
same,Population Apoptotic (%),HEK-293T; [6],25% and 20%
same,Population Fragmented Nuclei (%),HEK-293T; [6],13%
same,Population Healthy Nuclei (%),HEK-293T; [6],82% and 84%
same,Population Hoechst High Intensity Objects (%),HEK-293T; [6],9%
same,Population Membrane Permeable-Phenotype (%),HEK-293T; [6],5% and 6%
same,Population Mitochondria Different-Phenotype (%),HEK-293T; [6],0%
same,Population Mitotic Cells (%),HEK-293T; [6],75% and 80%
same,Population Normal (%),HEK-293T; [6],90%
same,Population Pyknosed Nuclei (%),HEK-293T; [6],4% and 2%
same,Population Tubulin-Different-Phenotype (%),HEK-293T; [6],24% and 13%
same,Total Cell Count,HEK-293T; [6],1611 and 1583
